From ChEMBL document CHEMBL2390922, “Synthesis and biological evaluation of sulforaphane derivatives as potential antitumor agents” (Eur J Med Chem, 2013)
The source made the active and inactive calls. No cut-off for these calls is given here.

How the values were obtained:
Vero = assay: Cytotoxicity against African green monkey Vero cells after 72 hrs by MTT assay; format: cell-based; settings: Chlorocebus sabaeus
[1] = Cytotoxicity against human SH-SY5Y cells after 72 hrs by MTT assay; format: functional, cell-based
In short: (§1)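 Cells were grown in RPMI-1640 or DMEM with 10% NBS or FBS and 100 U/mL penicillin, at 37 °C under 5% CO₂. After 72 h with a range of compound concentrations, MTT was added for a further 4 h at 37 °C. Formazan was dissolved in DMSO and absorbance read at 570 and 630 nm. Assays ran in triplicate across three independent experiments, and IC₅₀ was calculated for 50% loss of viability.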

HCT-116 = assay: Cytotoxicity against human HCT116 cells after 72 hrs by MTT assay; format: functional, cell-based; settings: HCT-116, 72 h; in short: as §1
A549 = assay: Cytotoxicity against human A549 cells after 72 hrs by MTT assay; format: functional, cell-based; settings: A549, 72 h
In short: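 After 72 h with a range of compound concentrations, MTT was added for a further 4 h at 37 °C. Formazan was dissolved in DMSO and absorbance read at 570 and 630 nm. Assays ran in triplicate across three independent experiments, and IC₅₀ was calculated for 50% loss of viability.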

MCF7 = assay: Cytotoxicity against human MCF7 cells after 72 hrs by MTT assay; format: functional, cell-based; settings: MCF7, 72 h; in short: as §1
HepG2 [2] = assay: Cytotoxicity against human HepG2 cells after 72 hrs by MTT assay; format: functional, cell-based; settings: HepG2, 72 h; in short: as §1
[3] = molecular target: T1, Nuclear factor erythroid 2-related factor 2 (Homo sapiens) (UniProt Q16236); assay: Activation of NRF2 in human HepG2 cells after 6 hrs by spectrophotometric analysis; format: cell-based
T1 sequence (whole entry): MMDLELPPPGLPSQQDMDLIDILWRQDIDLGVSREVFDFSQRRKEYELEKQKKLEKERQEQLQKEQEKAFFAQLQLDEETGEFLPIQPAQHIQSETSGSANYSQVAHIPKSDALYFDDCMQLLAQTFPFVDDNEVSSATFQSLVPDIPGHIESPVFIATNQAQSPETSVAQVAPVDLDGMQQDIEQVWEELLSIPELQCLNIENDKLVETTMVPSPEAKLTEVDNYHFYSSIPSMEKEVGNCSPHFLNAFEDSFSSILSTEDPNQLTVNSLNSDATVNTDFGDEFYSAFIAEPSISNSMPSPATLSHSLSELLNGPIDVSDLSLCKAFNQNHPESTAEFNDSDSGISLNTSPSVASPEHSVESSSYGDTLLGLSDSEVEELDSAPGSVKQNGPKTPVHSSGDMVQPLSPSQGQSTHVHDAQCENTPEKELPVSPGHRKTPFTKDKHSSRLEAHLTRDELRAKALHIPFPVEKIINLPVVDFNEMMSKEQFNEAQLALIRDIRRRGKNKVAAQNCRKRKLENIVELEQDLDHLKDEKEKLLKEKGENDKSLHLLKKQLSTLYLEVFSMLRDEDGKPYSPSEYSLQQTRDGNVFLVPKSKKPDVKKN
In short: (§2)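 HepG2 cells treated 2, 4 and 8 h at 20 µM, or 6 h at 5, 10 and 20 µM. Nuclear extracts were prepared by hypotonic lysis and detergent, then 14,000 g spin at 4 °C. Nrf2 DNA-binding was measured by TransAM ELISA: nuclear extract incubated 1 h at room temperature in wells, anti-Nrf2 (1:1000) 1 h, HRP secondary (1:1000), developing solution 2-15 min, stop solution.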

[4] = molecular target: T1, Nuclear factor erythroid 2-related factor 2 (Homo sapiens); assay: Activation of NRF2 in human HepG2 cells at 20 uM by spectrophotometric analysis; format: cell-based; settings: TDE = time-dependent effect; in short: as §2
HepG2 [5] = assay: Induction of apoptosis in human HepG2 cells assessed as late apoptotic cells at 20 uM after 48 hrs by Annexin-V-FITC/propidium iodide staining-based flow cytometric analysis (reference value: 0.29%); format: functional
HepG2 [6] = assay: Induction of apoptosis in human HepG2 cells assessed as late apoptotic cells at 10 uM after 48 hrs by Annexin-V-FITC/propidium iodide staining-based flow cytometric analysis (reference value: 0.29%); format: functional
HepG2 [7] = assay: Induction of apoptosis in human HepG2 cells assessed as late apoptotic cells at 5 uM after 48 hrs by Annexin-V-FITC/propidium iodide staining-based flow cytometric analysis (reference value: 0.29%); format: functional
HepG2 [8] = assay: Induction of apoptosis in human HepG2 cells assessed as early apoptotic cells at 20 uM after 48 hrs by Annexin-V-FITC/propidium iodide staining-based flow cytometric analysis (reference value: 0.14%); format: functional
HepG2 [9] = assay: Induction of apoptosis in human HepG2 cells assessed as early apoptotic cells at 10 uM after 48 hrs by Annexin-V-FITC/propidium iodide staining-based flow cytometric analysis (reference value: 0.14%); format: functional
HepG2 [10] = assay: Induction of apoptosis in human HepG2 cells assessed as early apoptotic cells at 5 uM after 48 hrs by Annexin-V-FITC/propidium iodide staining-based flow cytometric analysis (reference value: 0.14%); format: functional
HepG2 [11] = assay: Cell cycle arrest in human HepG2 cells assessed as accumulation at S phase at 20 uM after 48 hrs by DAPI staining-based flow cytometric analysis relative to control; format: functional
In short: (§3)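 HepG2 cells cultured at 37 °C, 5% CO2, exposed 48 h to 5, 10 or 20 µM. Cells harvested, washed twice in PBS, and DNA content of 10,000 events read by flow cytometry. Phase proportions compared with vehicle control; significance at p<0.05 and p<0.01.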

HepG2 [12] = assay: Cell cycle arrest in human HepG2 cells assessed as accumulation at G2/M phase at 5 to 20 uM after 48 hrs by DAPI staining-based flow cytometric analysis; format: functional; in short: as §3
HepG2 [13] = assay: Cell cycle arrest in human HepG2 cells assessed as decrease in accumulation at G0/G1 phase after 48 hrs by DAPI staining-based flow cytometric analysis; format: functional
In short: (§4)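 HepG2 cells were exposed for 48 h to 5, 10 or 20 of each agent, alongside a vehicle control. About […] cells were harvested and washed twice in PBS. DNA content was read by flow cytometry on 10,000 events, giving the percentage of cells in each phase relative to control.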

HepG2 [14] = assay: Cell cycle arrest in human HepG2 cells assessed as accumulation at S phase after 48 hrs by DAPI staining-based flow cytometric analysis; format: functional; in short: as §4

Structure (SMILES) | IC50 (Vero) [µM] | IC50 [1] [µM] | IC50 (HCT-116) [µM] | IC50 (A549) [µM] | IC50 (MCF7) [µM] | IC50 (HepG2 [2]) [µM] | Activity [3] | Activity [4] | Activity (HepG2 [5]) [%] | Activity (HepG2 [6]) [%] | Activity (HepG2 [7]) [%] | Activity (HepG2 [8]) [%] | Activity (HepG2 [9]) [%] | Activity (HepG2 [10]) [%] | Activity (HepG2 [11]) [%] | Activity (HepG2 [12]) | Activity (HepG2 [13]) | Activity (HepG2 [14])
CC(C)[S+]([O-])CCCCCCN=C=S (stereo unspecified) | 7.31 | 7.82 | 9.46 | 12 | 9.76 | 7.82 |  |  |  |  |  |  |  |  |  |  |  | 
S=C=NCCCCSCc1ccccc1 | 24.9 | 20.7 | 41.5 | 51.3 | 38.3 | 12.6 |  |  |  |  |  |  |  |  |  |  |  | 
CC(C)[S+]([O-])CCCCN=C=S (stereo unspecified) | 10.4 | 9.42 | 3.74 | 10.4 | 8.82 | 2.05 |  |  |  |  |  |  |  |  |  |  |  | 
[O-][S+](CCCCN=C=S)C1CCCC1 (stereo unspecified) | 4.6 | 7.14 | 3.14 | 10.1 | 4.45 | 3.64 |  |  |  |  |  |  |  |  |  |  |  | 
O=[N+]([O-])c1ccc(C[S+]([O-])CCCCN=C=S)cc1 (stereo unspecified) | 3.36 | 7.23 | 2.83 | 14.3 | 7.77 | 3.18 |  |  |  |  |  |  |  |  |  |  |  | 
[O-][S+](CCCCCN=C=S)Cc1ccccc1 (stereo unspecified) | 5.85 | 7.01 | 5.19 | 6.21 | 3.83 | 3.91 |  |  |  |  |  |  |  |  |  |  |  | 
COc1ccc(C[S+]([O-])CCCCN=C=S)cc1 (stereo unspecified) | 3.71 | 2.79 | 5.46 | 32.5 | 8.89 | 4.62 |  |  |  |  |  |  |  |  |  |  |  | 
[O-][S+](CCCCN=C=S)c1ccccc1 (stereo unspecified) | 4.33 | 8.75 | 4.53 | 23.8 | 7.05 | 6.34 |  |  |  |  |  |  |  |  |  |  |  | 
CC[S+]([O-])CCCCN=C=S (stereo unspecified) | 7.9 | 9.81 | 3.85 | 10.2 | 8.26 | 5.35 |  |  |  |  |  |  |  |  |  |  |  | 
[O-][S+](CCCCN=C=S)CCc1ccccc1 (stereo unspecified) | 6.82 | 5.6 | 8.02 | 10.2 | 9.33 | 6.97 |  |  |  |  |  |  |  |  |  |  |  | 
CC(C)[S+]([O-])CCCCCN=C=S (stereo unspecified) | 10.3 | 8.62 | 3.42 | 7.75 | 6.78 | 3.69 |  |  |  |  |  |  |  |  |  |  |  | 
[O-][S+](CCCCN=C=S)Cc1ccccn1 (stereo unspecified) | 7.65 | 7.83 | 3.72 | 8.33 | 6.89 | 5.35 |  |  |  |  |  |  |  |  |  |  |  | 
[O-][S+](CCCCN=C=S)Cc1cccs1 (stereo unspecified) | 6.22 | 5.31 | 3.21 | 8.41 | 4.14 | 3.82 |  |  |  |  |  |  |  |  |  |  |  | 
CCC[S+]([O-])CCCCN=C=S (stereo unspecified) | 5.64 | 7.66 | 3.95 | 10.7 | 5.96 | 3.91 |  |  |  |  |  |  |  |  |  |  |  | 
CCCC[S+]([O-])CCCCN=C=S (stereo unspecified) | 5.15 | 6.47 | 2.81 | 9.56 | 5.84 | 5.93 |  |  |  |  |  |  |  |  |  |  |  | 
[O-][S+](CCCN=C=S)Cc1ccccc1 (stereo unspecified) | 10.1 | 8.89 | 15.6 | 11.8 | 7.92 | 9.84 |  |  |  |  |  |  |  |  |  |  |  | 
[O-][S+](CCCCN=C=S)Cc1ccco1 (stereo unspecified) | 5.25 | 7.79 | 3.47 | 5.64 | 5.68 | 3.86 |  |  |  |  |  |  |  |  |  |  |  | 
CC(C)[S+]([O-])CCCN=C=S (stereo unspecified) | 8.25 | 18.1 | 15.9 | 16.7 | 7.93 | 7.14 |  |  |  |  |  |  |  |  |  |  |  | 
[O-][S+](CCCCN=C=S)Cc1ccccc1 (stereo unspecified) | 4.85 | 5.21 | 3.66 | 7.41 | 3.3 | 2.85 | Dose-dependent effect | tde | 25.33 | 10.91 | 1.78 | 0.24 | 0.72 | 0.39 | 9.11 | Active | Dose-dependent effect | Dose-dependent effect
O=c1[nH]cc(F)c(=O)[nH]1 [FLUOROURACIL] | 9.71 | 0.97 | 3.24 |  | 10.1 |  |  |  |  |  |  |  |  |  |  |  |  | 
[O-][S+](CCCCCCN=C=S)Cc1ccccc1 (stereo unspecified) | 4.33 | 7.63 | 11.6 | 14.7 | 5.49 | 6.17 |  |  |  |  |  |  |  |  |  |  |  | 
O=S(=O)(CCCCN=C=S)Cc1ccccc1 | 7.17 | 4.78 | 6.28 | 8.89 | 7.55 | 8.49 |  |  |  |  |  |  |  |  |  |  |  | 
CC(C)C[S+]([O-])CCCCN=C=S (stereo unspecified) | 4.98 | 5.7 | 2.06 | 9.09 | 3.66 | 2.16 |  |  |  |  |  |  |  |  |  |  |  | 
C[S+]([O-])CCCCN=C=S (stereo unspecified) [SULFORAPHANE] | 13.7 | 13.3 | 11.6 | 22 | 17.7 | 14.1 | Dose-dependent effect | tde | 4.19 | 1.22 | 0.73 | 0.9 | 0.44 | 0.15 | 5.9 | Active | Dose-dependent effect | Dose-dependent effect
